Experiments:
Assay type in all cases: functional
Settings in all cases: UCA 992, 144 h
Botrytis cinerea [1] = assay: Antifungal activity against Botryotinia fuckeliana UCA 992 assessed as inhibition of radial growth at 200 ug/mL after 6 days relative to control
Summary of the method: (§1)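 Radial growth assay on glucose-malt-peptone-agar (61 g/L, pH 6.5-7.0). Compounds dissolved in EtOH, giving 50-200 mg L-1 final in the medium, with equal EtOH in control and treated plates. A 5 mm mycelial disk from an actively growing culture was placed at the plate centre and radial growth followed for 6 days. % inhibition = 100 - [(treated growth/control growth) × 100]. At least three independent experiments, each in triplicate, ± SD.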

Botrytis cinerea [2] = assay: Antifungal activity against Botryotinia fuckeliana UCA 992 assessed as inhibition of radial growth at 50 ug/mL after 6 days relative to control; summary of the method: as §1
Botrytis cinerea [3] = assay: Antifungal activity against Botryotinia fuckeliana UCA 992 assessed as inhibition of radial growth at 100 ug/mL after 6 days relative to control; summary of the method: as §1

Compound | inhibition at 200 µg/mL (Botrytis cinerea [1]) | inhibition at 50 µg/mL (Botrytis cinerea [2]) | inhibition at 100 µg/mL (Botrytis cinerea [3])
CC1(C)C[C@H](O)[C@]23CC[C@H](O)[C@@](C)(CC[C@@H]12)C3 | 30% | 21% | 24%
CO[C@H]1CC(C)(C)[C@@H]2CC[C@@]3(C)C[C@]12CCC3=O | 76% | 17% | 42%
CC1(C)CC(=O)[C@]23CCC(=O)[C@@](C)(CC[C@@H]12)C3 | 36% | 21% | 25%
CO[C@H]1CC(C)(C)[C@@H]2CC[C@@]3(CO)C[C@]12CC[C@H]3O | 24% | 2% | 9%
CO[C@H]1CC(C)(C)[C@@H]2CC[C@@]3(C)C[C@]12CC[C@@H]3O | 65% | 29% | 43%
C=CCO[C@H]1CC(C)(C)[C@@H]2CC[C@@]3(C)C[C@]12CC[C@H]3O | 82% | 63% | 72%
CC1(C)C[C@H](OCCN)[C@]23CC[C@@H](O)[C@@](C)(CC[C@@H]12)C3 | 97% | 50% | 82%
CC1(C)C[C@H](OCCCl)[C@]23CC[C@@H](O)[C@@](C)(CC[C@@H]12)C3 | 66% | 56% | 64%
CC1(C)C[C@H](OCCBr)[C@]23CC[C@@H](O)[C@@](C)(CC[C@@H]12)C3 | 77% | 68% | 73%
CC1(C)C[C@H](OCCI)[C@]23CC[C@@H](O)[C@@](C)(CC[C@@H]12)C3 | 70% | 65% | 67%
CC1(C)C[C@H](OCCS)[C@]23CC[C@@H](O)[C@@](C)(CC[C@@H]12)C3 | 28% | 27% | 27%
CC1(C)C[C@H](OCC[N+](=O)[O-])[C@]23CC[C@@H](O)[C@@](C)(CC[C@@H]12)C3 | 90% | 80% | 86%
CC1(C)C[C@H](OCCO)[C@]23CC[C@@H](O)[C@@](C)(CC[C@@H]12)C3 | 60% | 48% | 54%
CC1(C)C[C@H](OCCn2ccnc2)[C@]23CC[C@@H](O)[C@@](C)(CC[C@@H]12)C3 | 98% | 67% | 84%
CC1(C)C[C@H](OCCOc2ccc([N+](=O)[O-])cc2)[C@]23CC[C@@H](O)[C@@](C)(CC[C@@H]12)C3 | 81% | 76% | 79%
CC1(C)C[C@H](OCCSC(=N)N)[C@]23CC[C@@H](O)[C@@](C)(CC[C@@H]12)C3 | 97% | 70% | 83%
CC1(C)C[C@H](OCCSc2ccccc2)[C@]23CC[C@@H](O)[C@@](C)(CC[C@@H]12)C3 | 24% | 6% | 12%
CC1(C)C[C@H](OCCn2cncn2)[C@]23CC[C@@H](O)[C@@](C)(CC[C@@H]12)C3 | 86% | 34% | 57%
CC(C)(C)O[C@H]1CC(C)(C)[C@@H]2CC[C@@]3(C)C[C@]12CC[C@H]3O | 78% | 59% | 66%
CC1(C)C[C@H](SCCS)[C@]23CC[C@@H](O)[C@@](C)(CC[C@@H]12)C3 | 38% | 32% | 34%
CC1(C)C[C@H](OCCN2C(=O)c3ccccc3C2=O)[C@]23CC[C@@H](O)[C@@](C)(CC[C@@H]12)C3 | 60% | 50% | 55%
CO[C@H]1CC(C)(C)[C@@H]2CC[C@@]3(C)C[C@]12CC[C@H]3O [2BETA-METHOXYCLOVAN-9ALPHA-OL] | 83% | 49% | 60%
CC1(C)C[C@H](O)[C@]23CC[C@@H](O)[C@@](C)(CC[C@@H]12)C3 [CLOVANEDIOL] | 63% | 36% | 50%

— ChEMBL document CHEMBL3046965, “Synthesis and quantitative structure-antifungal activity relationships of clovane derivatives against Botrytis cinerea” (2009)
